# Source: ChEMBL document CHEMBL1125894, “Dual-action cephalosporins: cephalosporin 3'-quaternary ammonium quinolones” (1991)
# Key:
# Escherichia coli [1] = assay: In vivo activity in murine against Escherichia coli 257 infection after sc administration.; format: functional; details: Escherichia coli, sc; read-out: ED50
# In short: (§1)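 Mouse protection test in CD1 Swiss albino mice (18–20 g). Mice were infected intraperitoneally with 0.5 mL of a diluted bacterial suspension, then treated within 5 min with one 1.0 mL subcutaneous dose at the dorsal base of the neck. Doses ranged from 0.05 to 250 mg/kg, with six mice per group. ED50 was calculated by the Reed–Muench method.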
# Enterobacter cloacae [2] = assay: In vivo activity in murine against Enterobacter cloacae 5699 infection after sc administration.; format: functional; in short: as §1
# Klebsiella pneumoniae [3] = assay: In vivo activity in murine against Klebsiella pneumoniae A infection after sc administration.; format: functional; in short: as §1
# Pseudomonas aeruginosa [4] = assay: In vivo activity in murine against Pseudomonas aeruginosa 5712 infection after sc administration.; format: functional; details: Pseudomonas aeruginosa, sc; read-out: ED50
# In short: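 Mouse protection test in CD1 Swiss albino mice (18–20 g) infected intraperitoneally with 0.5 mL of diluted P. aeruginosa suspension. Mice received 1.0 mL subcutaneously at the neck base within 5 min of infection and a second treatment 3 h after infection. Doses ranged from 0.05 to 250 mg/kg, with six mice per group. ED50 was calculated by the Reed–Muench method.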
# Serratia marcescens [5] = assay: In vivo activity in murine against Serratia marcescens SM infection after sc administration.; format: functional; in short: as §1
# Streptococcus pyogenes [6] = assay: In vivo activity in murine against Streptococcus pyogenes 4 infection after sc administration.; format: functional; in short: as §1
# Streptococcus pneumoniae [7] = assay: In vivo activity in murine against Streptococcus pneumoniae 6301 infection after sc administration.; format: functional; in short: as §1
# Staphylococcus aureus [8] = assay: In vivo activity in murine against Staphylococcus aureus 753(MR) infection after sc administration.; format: functional; in short: as §1
# Staphylococcus aureus [9] = assay: In vivo activity in murine against Staphylococcus aureus Smith (MS) infection after sc administration.; format: functional; in short: as §1
# Citrobacter freundii [10] = assay: In vivo activity in murine against Citrobacter freundii BS#16 infection after sc administration.; format: functional
# In short: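 CD1 Swiss albino mice (18–20 g) infected intraperitoneally with 0.5 mL diluted bacterial culture suspension. Single subcutaneous treatment within 5 min, 1.0 mL at dorsal base of neck, serial dilutions spanning 0.05–250 mg/kg. Six mice per treatment and control group. ED50 (50% protective dose) derived by Reed and Muench method.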
# Citrobacter freundii [11] = assay: In vitro antibacterial activity against Citrobacter freundii BS 16; format: functional
# In short: (§2)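 Serial 2-fold dilutions in the NCCLS broth microdilution method for aerobic nonfastidious organisms, with an 18-h incubation. The value is reported as the minimum inhibitory concentration (MIC).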
# Enterobacter cloacae [12] = assay: In vitro antibacterial activity against Enterobacter cloacae 5699; format: functional; in short: as §2
# Escherichia coli [13] = assay: In vitro antibacterial activity against Escherichia coli 257; format: functional; in short: as §2
# Klebsiella pneumoniae [14] = assay: In vitro antibacterial activity against Klebsiella pneumoniae A; format: functional; in short: as §2
# Pseudomonas aeruginosa [15] = assay: In vitro antibacterial activity against Pseudomonas aeruginosa 5712; format: functional; in short: as §2
# Staphylococcus aureus [16] = assay: In vitro antibacterial activity against Staphylococcus aureus 95(MR); format: functional
# In short: (§3)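 Staphylococci were tested by the standard agar dilution procedure using serial 2-fold dilutions of agent. The value is reported as the MIC.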
# Staphylococcus aureus [17] = assay: In vitro antibacterial activity against Staphylococcus aureus Smith(MS); format: functional; in short: as §3
# Serratia marcescens [18] = assay: In vitro antibacterial activity against Serratia marcescens SM; format: functional; in short: as §2
# Streptococcus pneumoniae [19] = assay: In vitro antibacterial activity against Streptococcus pneumoniae 6301; format: functional
# In short: (§4)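 Broth macrodilution with serial 2-fold dilutions in cation-supplemented Mueller-Hinton broth containing 10% goat serum. The value is reported as the MIC.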
# Streptococcus pyogenes [20] = assay: In vitro antibacterial activity against Streptococcus pyogenes 4; format: functional; in short: as §4
# Enterobacter cloacae [21] = assay: In vitro antibacterial activity against Enterobacter cloacae P99; format: functional; in short: as §2
# Escherichia coli [22] = assay: Antibacterial activity against Escherichia coli DC-O; format: functional; in short: as §2
# Escherichia coli [23] = assay: Concentration required for 90% inhibition against 60 kDa penicillin-binding protein 3 binding using [14C]-Pen G as the radioligand.
# In short: (§5)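 Solubilized membranes from sonicated E. coli DC-0 were used. PBP binding was measured as inhibition of [14C]penicillin G binding to each PBP.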
# [24] = target: T1, Peptidoglycan D,D-transpeptidase MrdA (Escherichia coli K-12) (UniProt P0AD65); assay: Concentration required for 90% inhibition against 66 kDa penicillin-binding protein 2 binding using [14C]-Pen G as the radioligand.; in short: as §5
# T1 sequence (whole entry): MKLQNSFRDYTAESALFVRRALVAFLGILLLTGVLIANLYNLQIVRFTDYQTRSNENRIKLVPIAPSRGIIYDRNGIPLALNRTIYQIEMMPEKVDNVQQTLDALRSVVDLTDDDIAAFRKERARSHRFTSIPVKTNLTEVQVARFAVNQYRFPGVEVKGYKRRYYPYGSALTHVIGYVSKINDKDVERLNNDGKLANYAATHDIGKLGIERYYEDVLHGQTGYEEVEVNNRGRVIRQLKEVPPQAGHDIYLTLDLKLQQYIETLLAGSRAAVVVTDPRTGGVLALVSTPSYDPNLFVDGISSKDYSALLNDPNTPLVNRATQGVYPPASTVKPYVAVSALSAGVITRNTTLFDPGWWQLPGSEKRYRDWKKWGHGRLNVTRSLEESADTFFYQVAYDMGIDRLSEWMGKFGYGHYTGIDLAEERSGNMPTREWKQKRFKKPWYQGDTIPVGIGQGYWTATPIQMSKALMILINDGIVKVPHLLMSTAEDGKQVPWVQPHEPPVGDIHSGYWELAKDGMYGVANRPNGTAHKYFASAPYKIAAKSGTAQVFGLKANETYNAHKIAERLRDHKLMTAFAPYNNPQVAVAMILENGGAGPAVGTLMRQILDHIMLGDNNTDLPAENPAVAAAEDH
# [25] = target: T2, Penicillin-binding protein 1A (Escherichia coli K-12) (UniProt P02918); assay: Concentration required for 90% inhibition against 90 kDa penicillin-binding protein 1a binding using [14C]-Pen G as the radioligand.; in short: as §5
# T2 sequence (whole entry): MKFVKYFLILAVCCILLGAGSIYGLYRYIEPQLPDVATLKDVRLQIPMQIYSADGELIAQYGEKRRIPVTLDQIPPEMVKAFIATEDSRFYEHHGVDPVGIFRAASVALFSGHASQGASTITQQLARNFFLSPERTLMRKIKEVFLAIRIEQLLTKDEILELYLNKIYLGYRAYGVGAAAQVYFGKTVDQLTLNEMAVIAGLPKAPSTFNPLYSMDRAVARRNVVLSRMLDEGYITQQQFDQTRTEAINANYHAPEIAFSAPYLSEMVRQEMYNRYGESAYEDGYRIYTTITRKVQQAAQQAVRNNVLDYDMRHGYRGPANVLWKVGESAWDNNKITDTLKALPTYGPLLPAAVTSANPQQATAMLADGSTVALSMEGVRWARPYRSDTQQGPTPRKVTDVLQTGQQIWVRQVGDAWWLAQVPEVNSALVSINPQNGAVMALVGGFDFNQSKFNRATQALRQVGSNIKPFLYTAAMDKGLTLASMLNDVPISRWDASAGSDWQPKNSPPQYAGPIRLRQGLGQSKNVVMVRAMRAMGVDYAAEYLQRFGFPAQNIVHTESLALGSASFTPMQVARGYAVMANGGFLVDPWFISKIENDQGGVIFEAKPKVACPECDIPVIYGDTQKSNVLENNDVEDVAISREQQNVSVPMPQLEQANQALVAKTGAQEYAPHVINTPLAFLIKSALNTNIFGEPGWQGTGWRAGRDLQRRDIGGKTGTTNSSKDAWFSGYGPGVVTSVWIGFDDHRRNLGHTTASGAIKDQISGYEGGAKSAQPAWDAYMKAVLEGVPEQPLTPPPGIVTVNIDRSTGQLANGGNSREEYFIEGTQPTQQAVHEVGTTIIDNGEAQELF
# [26] = target: T3, Penicillin-binding protein 1B (Escherichia coli K-12) (UniProt P02919); assay: Concentration required for 90% inhibition against 90 kDa penicillin-binding protein 1b binding using [14C]-Pen G as the radioligand.; in short: as §5
# T3 sequence (whole entry): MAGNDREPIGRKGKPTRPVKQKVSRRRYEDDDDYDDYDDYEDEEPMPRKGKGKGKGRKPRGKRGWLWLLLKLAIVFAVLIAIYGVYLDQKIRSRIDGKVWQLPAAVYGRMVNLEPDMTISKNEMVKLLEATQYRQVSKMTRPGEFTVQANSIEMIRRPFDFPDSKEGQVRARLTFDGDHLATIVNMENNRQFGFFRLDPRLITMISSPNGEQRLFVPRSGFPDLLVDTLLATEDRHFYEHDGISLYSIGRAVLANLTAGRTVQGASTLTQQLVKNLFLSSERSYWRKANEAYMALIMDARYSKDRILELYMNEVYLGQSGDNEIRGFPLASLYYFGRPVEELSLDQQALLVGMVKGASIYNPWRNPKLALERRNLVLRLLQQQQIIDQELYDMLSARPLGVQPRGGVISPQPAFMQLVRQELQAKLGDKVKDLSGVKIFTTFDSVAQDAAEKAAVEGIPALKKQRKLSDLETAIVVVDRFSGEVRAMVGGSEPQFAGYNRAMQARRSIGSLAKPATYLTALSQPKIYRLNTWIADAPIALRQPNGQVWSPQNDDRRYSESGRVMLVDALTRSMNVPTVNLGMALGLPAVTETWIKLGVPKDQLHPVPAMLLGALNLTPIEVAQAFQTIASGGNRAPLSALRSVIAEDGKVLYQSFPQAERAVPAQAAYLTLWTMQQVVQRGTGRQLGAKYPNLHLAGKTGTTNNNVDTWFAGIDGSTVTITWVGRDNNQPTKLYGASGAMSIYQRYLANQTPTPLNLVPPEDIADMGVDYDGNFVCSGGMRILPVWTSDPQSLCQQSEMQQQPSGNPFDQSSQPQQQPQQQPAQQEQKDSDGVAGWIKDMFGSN
structure (smiles),measurement,setting,value
CC(C)(O/N=C(\C(=O)N[C@@H]1C(=O)N2C(C(=O)[O-])=C(C[n+]3ccccc3)CS[C@H]12)c1csc(N)n1)C(=O)O [CEFTAZIDIME],ED50,Escherichia coli [1],< 0.5 mg/kg
same,ED50,Enterobacter cloacae [2],25 mg/kg
same,ED50,Klebsiella pneumoniae [3],< 2 mg/kg
same,ED50,Pseudomonas aeruginosa [4],217 mg/kg
same,ED50,Serratia marcescens [5],67 mg/kg
same,ED50,Streptococcus pyogenes [6],12 mg/kg
same,ED50,Streptococcus pneumoniae [7],3 mg/kg
same,ED50,Staphylococcus aureus [8],62 mg/kg
same,ED50,Staphylococcus aureus [9],< 2 mg/kg
same,ED50,Citrobacter freundii [10],22 mg/kg
C[N+]1(CC2=C(C(=O)[O-])N3C(=O)[C@@H](NC=O)[C@H]3SC2)CCN(c2c(F)cc3c(=O)c(C(=O)O)cn(CCF)c3c2F)CC1,MIC,Citrobacter freundii [11],16 µg/mL
same,MIC,Enterobacter cloacae [12],4 µg/mL
same,MIC,Escherichia coli [13],2 µg/mL
same,MIC,Klebsiella pneumoniae [14],2 µg/mL
same,MIC,Pseudomonas aeruginosa [15],128 µg/mL
same,MIC,Staphylococcus aureus [16],1 µg/mL
same,MIC,Staphylococcus aureus [17],4 µg/mL
same,MIC,Serratia marcescens [18],8 µg/mL
same,MIC,Streptococcus pneumoniae [19],16 µg/mL
same,MIC,Streptococcus pyogenes [20],8 µg/mL
same,MIC,Enterobacter cloacae [21],0.5 µg/mL
C[N+]1(CC2=C(C(=O)[O-])N3C(=O)[C@@H](NC(=O)COc4ccccc4)[C@H]3SC2)CCN(c2c(F)cc3c(=O)c(C(=O)O)cn(CCF)c3c2F)CC1,MIC,Citrobacter freundii [11],2 µg/mL
same,MIC,Enterobacter cloacae [12],0.5 µg/mL
same,MIC,Escherichia coli [13],0.5 µg/mL
same,MIC,Escherichia coli [22],8 µg/mL
same,MIC,Klebsiella pneumoniae [14],0.5 µg/mL
same,Concentration,Escherichia coli [23],2 µg/mL
same,Concentration,[24],> 100 µg/mL
same,Concentration,[25],10 µg/mL
same,Concentration,[26],100 µg/mL
same,MIC,Pseudomonas aeruginosa [15],32 µg/mL
same,MIC,Staphylococcus aureus [16],1 µg/mL
same,MIC,Staphylococcus aureus [17],0.5 µg/mL
same,MIC,Serratia marcescens [18],2 µg/mL
same,MIC,Streptococcus pneumoniae [19],0.25 µg/mL
same,MIC,Streptococcus pyogenes [20],0.063 µg/mL
same,MIC,Enterobacter cloacae [21],0.5 µg/mL
CO/N=C(\C(=O)N[C@@H]1C(=O)N2C(C(=O)[O-])=C(C[N+]3(C)CCN(c4c(F)cc5c(=O)c(C(=O)O)cn(CCF)c5c4F)CC3)CS[C@H]12)c1csc(N)n1,MIC,Citrobacter freundii [11],2 µg/mL
same,ED50,Escherichia coli [1],< 0.5 mg/kg
same,MIC,Enterobacter cloacae [12],0.5 µg/mL
same,MIC,Escherichia coli [13],0.125 µg/mL
same,MIC,Escherichia coli [22],0.2 µg/mL
same,MIC,Klebsiella pneumoniae [14],0.5 µg/mL
same,Concentration,Escherichia coli [23],0.1 µg/mL
same,Concentration,[24],100 µg/mL
same,Concentration,[25],> 100 µg/mL
same,Concentration,[26],> 100 µg/mL
same,ED50,Pseudomonas aeruginosa [4],> 250 mg/kg
same,MIC,Pseudomonas aeruginosa [15],32 µg/mL
same,MIC,Staphylococcus aureus [16],4 µg/mL
same,MIC,Staphylococcus aureus [17],4 µg/mL
same,ED50,Serratia marcescens [5],10 mg/kg
same,MIC,Serratia marcescens [18],1 µg/mL
same,ED50,Streptococcus pyogenes [6],< 5 mg/kg
same,ED50,Streptococcus pneumoniae [7],12 mg/kg
same,MIC,Streptococcus pneumoniae [19],0.063 µg/mL
same,MIC,Streptococcus pyogenes [20],0.125 µg/mL
same,MIC,Enterobacter cloacae [21],0.5 µg/mL
